Data published in paper PMC9933231 (ACS Omega, 2023).
≈ marks a conversion by molar mass, not a printed value.

Key:
Cytotoxicity assay [1] = type: cell-based; conditions: human, HaCaT keratinocytes
In short: (§1)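 Cells were kept in RPMI 1640 with 10% FBS, penicillin and streptomycin at 37 °C in humidified 5% CO2, and subcultured every 3–4 days. They were seeded at 1 × 10^4 cells/well and left 24 h. Medium was then replaced with test samples, with doxorubicin as reference, for 24 h at 37 °C. CellTiter-Blue was added for 2 h at 37 °C, and fluorescence was read at ex 560/em 590 nm.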

Cytotoxicity assay [2] = type: cell-based; conditions: human, HepG2 cells
In short: as §1

COc1cccc2c1C(=O)c1c(O)c3c(c(O)c1C2=O)C[C@@](O)(C(=O)CO)C[C@@H]3O[C@H]1C[C@H](N)[C@H](O)[C@H](C)O1 [doxorubicin]
IC50 at 24 h (Cytotoxicity assay [1]): 19.8 ± 0.8 µg/mL (≈ 36.4 µM)
IC50 at 24 h (Cytotoxicity assay [2]): 11.4 ± 0.5 µg/mL (≈ 21 µM)
